Results from ChEMBL document CHEMBL3259688, “Synthesis and structure-activity relationship studies of conformationally flexible tetrahydroisoquinolinyl triazole carboxamide and triazole substituted benzamide analogues as σ2 receptor ligands” (J Med Chem, 2014).

Experiments:
[1] = target: Sigma non-opioid intracellular receptor 1 (Cavia porcellus, UniProt Q60492); assay: Displacement of (+)-[3H]pentazocine from sigma-1 receptor in guinea pig brain membrane homogenate after 90 mins by liquid scintillation counting analysis; format: cell membranes
Method in brief: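 Nonspecific binding with cold haloperidol. Compounds from DMSO or ethanol, diluted in 50 mM Tris-HCl, 150 mM NaCl, 100 mM EDTA, pH 7.4. Stopped with ice-cold 10 mM Tris-HCl/150 mM NaCl pH 7.4, filtered on fiberglass, washed, scintillation counted.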

[2] = Selectivity ratio of Ki for sigma-1 receptor in guinea pig brain membrane homogenate to Ki for sigma-2 receptor in rat liver membrane homogenate; format: cell membranes
[3] = Displacement of [3H]DTG from sigma-2 receptor in rat liver membrane homogenate after 2 hrs by liquid scintillation counting analysis in presence of pentazocine; format: cell membranes
[4] = Antagonist activity at sigma-2 receptor in mouse EMT6 cells assessed as inhibition of cell proliferation after 48 hrs by MTS assay; format: cell-based; details: EMT6, 48 h
Method in brief: (§1)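 EMT-6 mouse breast cancer cells grown in DMEM with 10% FBS and penicillin/streptomycin at 37 °C, 5% CO2. Seeded at 5 × 10^3 cells/well 24 h before dosing; serial dilutions from DMSO stocks, final DMSO ≤1.0%. Exposure 24 or 48 h, then MTS reagent 1–2 h at 37 °C, absorbance 490 nm vs untreated cells. EC50 from dose–response curves; triplicate wells, mean ± SEM of three independent experiments.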

[5] = Antagonist activity at sigma-2 receptor in mouse EMT6 cells assessed as inhibition of cell proliferation after 24 hrs by MTS assay; format: cell-based; details: EMT6, 24 h; method in brief: as §1
Homo sapiens = species on record: Homo sapiens; assay: Selectivity ratio of Ki for sigma-1 receptor (unknown origin) to Ki for sigma-2 receptor (unknown origin)
[6] = Lipophilicity, log P of the compound; format: physicochemical; details: octanol/water
[7] = target: Sigma non-opioid intracellular receptor 1 (Homo sapiens, UniProt Q99720); assay: Binding affinity to sigma-1 receptor (unknown origin)
[8] = Binding affinity to sigma-2 receptor (unknown origin); set-up: species or system Homo sapiens
[9] = Displacement of [3H]DTG from sigma-2 receptor in human MCF7 cell membranes after 120 mins
[10] = target: Sigma non-opioid intracellular receptor 1 (Mus musculus, UniProt O55242); assay: Displacement of 5-bromo-N-(4-(3,4-dihydro-6,7-dimethoxyisoquinolin-2(1H)-yl)butyl)-2,3-dimethoxybenzamide from sigma-1 receptor in mouse EMT6 cell membranes after 60 mins by Scatchard plot analysis
[11] = Displacement of 5-bromo-N-(4-(3,4-dihydro-6,7-dimethoxyisoquinolin-2(1H)-yl)butyl)-2,3-dimethoxybenzamide from sigma-2 receptor in mouse EMT6 cell membranes after 60 mins by Scatchard plot analysis
EMT6 = assay: Selectivity ratio of Ki for sigma-1 receptor in mouse EMT6 cell membranes to Ki for sigma-2 receptor in mouse EMT6 cell membranes; format: cell-based

Chain of Sigma non-opioid intracellular receptor 1 (Mus musculus, UniProt O55242) (O55242 whole entry): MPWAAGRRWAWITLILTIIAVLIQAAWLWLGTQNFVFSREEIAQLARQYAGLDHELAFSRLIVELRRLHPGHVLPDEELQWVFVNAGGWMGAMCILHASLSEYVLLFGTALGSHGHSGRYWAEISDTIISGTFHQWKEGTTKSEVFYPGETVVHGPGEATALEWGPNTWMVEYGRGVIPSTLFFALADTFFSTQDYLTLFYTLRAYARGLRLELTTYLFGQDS
Chain of Sigma non-opioid intracellular receptor 1 (Cavia porcellus, UniProt Q60492) (Q60492 whole entry): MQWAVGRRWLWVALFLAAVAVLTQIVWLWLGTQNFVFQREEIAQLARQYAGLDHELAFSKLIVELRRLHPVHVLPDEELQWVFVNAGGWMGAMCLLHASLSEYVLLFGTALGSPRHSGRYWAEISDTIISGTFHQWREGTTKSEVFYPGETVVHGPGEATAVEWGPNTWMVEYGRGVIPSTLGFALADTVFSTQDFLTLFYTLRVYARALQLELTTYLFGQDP
Chain of Sigma non-opioid intracellular receptor 1 (Homo sapiens, UniProt Q99720) (Q99720 whole entry): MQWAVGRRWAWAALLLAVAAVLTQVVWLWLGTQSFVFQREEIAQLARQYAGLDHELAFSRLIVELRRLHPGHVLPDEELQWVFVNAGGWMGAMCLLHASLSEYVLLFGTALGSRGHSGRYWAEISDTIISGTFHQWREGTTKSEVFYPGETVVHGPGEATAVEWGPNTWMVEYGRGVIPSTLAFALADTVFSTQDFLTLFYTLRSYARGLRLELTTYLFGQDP

Compound | Ki [1] | Ratio Ki [2] | Ki [3] | other results
COc1ccccc1Cn1cc(C(=O)NCCN2CCc3cc(OC)c(OC)cc3C2)nn1 | 18600 nM | 118 | 156 nM | –
COc1cc2c(cc1OC)CN(CCCCNC(=O)c1cn(-c3ccc(OCCF)cc3)nn1)CC2 | 46300 nM | 2120 | 21.9 nM | –
COc1cccc(Cn2cc(C(=O)NCCCCN3CCc4cc(OC)c(OC)cc4C3)nn2)c1 | 12700 nM | 1180 | 10.7 nM | –
COc1cccc(Cn2cc(-c3ccc(C(=O)NCCCCN4CCc5cc(OC)c(OC)cc5C4)cc3)nn2)c1 | 11500 nM | 174 | 66.2 nM | –
COc1ccc(Cn2cc(-c3ccc(C(=O)NCCCCN4CCc5cc(OC)c(OC)cc5C4)cc3)nn2)cc1 | 12600 nM | 406 | 31.4 nM | –
COc1cc2c(cc1OC)CN(CCCCNC(=O)c1cc(-n3cc(CN(C)C)nn3)ccc1OCCF)CC2 | 21900 nM | 232 | 94 nM | –
COc1ccccc1Cn1cc(-c2ccc(C(=O)NCCCCN3CCc4cc(OC)c(OC)cc4C3)cc2)nn1 | 8580 nM | 156 | 55 nM | –
COc1cc2c(cc1OC)CN(CCCCNC(=O)c1cn(-c3cccc(OCCF)c3)nn1)CC2 | 17900 nM | 715 | 25.1 nM | –
COc1cc2c(cc1OC)CN(CCCCNC(=O)c1cn(Cc3cccc(OCCF)c3)nn1)CC2 | 46300 nM | 744 | 62.1 nM | –
COc1cc2c(cc1OC)CN(CCCCNC(=O)c1cn(Cc3ccc(O)cc3)nn1)CC2 | 63500 nM | 5480 | 11.6 nM | –
COc1cccc(Cn2cc(-c3cccc(C(=O)NCCCCN4CCc5cc(OC)c(OC)cc5C4)c3)nn2)c1 | 1750 nM | 26 | 66 nM | –
COc1cc2c(cc1OC)CN(CCCCNC(=O)c1cn(Cc3ccccc3)nn1)CC2 | 4480 nM | 361 | 12.4 nM | –
COc1cc2c(cc1OC)CN(CCCCNC(=O)c1cn(-c3ccccc3OC)nn1)CC2 | 13100 nM | 8740 | 1.5 nM | –
COc1cc2c(cc1OC)CN(CCCCNC(=O)c1cn(-c3ccccc3OCCF)nn1)CC2 | 17100 nM | 713 | 24 nM | –
COc1cc2c(cc1OC)CN(CCNC(=O)c1cn(-c3ccccc3OC)nn1)CC2 | 15500 nM | 103 | 150 nM | –
COc1cc2c(cc1OC)CN(CCCCNC(=O)c1cc(C#N)ccc1OCc1cn(CCF)nn1)CC2 | 14100 nM | 442 | 31.9 nM | –
COc1cc2c(cc1OC)CN(CCCCNC(=O)c1ccc(-c3cn(CCF)nn3)cc1)CC2 | 71900 nM | 517 | 139 nM | –
COc1cccc(-n2cc(C(=O)NCCCCN3CCc4cc(OC)c(OC)cc4C3)nn2)c1 | 20200 nM | 6730 | 3 nM | –
COc1ccc(-n2cc(C(=O)NCCCCN3CCc4cc(OC)c(OC)cc4C3)nn2)cc1 | 39200 nM | 7120 | 5.5 nM | EC50 [4]: > 200000 nM; EC50 [5]: > 200000 nM
CN1CC[C@]2(c3cccc(O)c3)CC/C(=C/c3ccc(Cl)c(Cl)c3)[C@@H]1C2 | – | – | – | Ratio Ki (Homo sapiens): 557; logP [6]: 4.34; Ki [7]: 7460 nM; Ki [8]: 13.4 nM
COc1cc2c(cc1OC)CN(CCCCNC(=O)c1c[nH]nn1)CC2 | 11000 nM | 10.7 | 1020 nM | –

Compound | Ki [1] | Ratio Ki [2] | Ki [3] | other results
COc1cc2c(cc1OC)CN(CCCCNC(=O)c1ccc(-c3cn(CCOCCOCCF)nn3)cc1)CC2 | 16000 nM | 75 | 212 nM | –
COc1cccc2c1CCCC2CCCN1CCN(C2CCCCC2)CC1 (configuration not stated) | – | – | – | logP [6]: 5; Ki [9]: 0.28 nM
COc1cc2c(cc1OC)CN(CCCCNC(=O)c1cc(-n3cc(CN(C)C)nn3)ccc1OC)CC2 | 22400 nM | 395 | 56.8 nM | –
COc1cc2c(cc1OC)CN(CCCCNC(=O)c1cc(C)ccc1OC)CC2 | – | – | – | Ki [10]: 3080 nM; logP [6]: 3.55
COc1ccccc1Cn1cc(C(=O)NCCCCN2CCc3cc(OC)c(OC)cc3C2)nn1 | 20600 nM | 2120 | 9.7 nM | –
COc1ccc(Cn2cc(C(=O)NCCN3CCc4cc(OC)c(OC)cc4C3)nn2)cc1 | 84500 nM | 906 | 93.2 nM | –
COc1cc2c(cc1OC)CN(CCCCNC(=O)c1cn(Cc3ccc(OCCF)cc3)nn1)CC2 | 21500 nM | 447 | 48.2 nM | –
COc1cc2c(cc1OC)CN(CCCCNC(=O)c1cc(-n3cc(-c4cncn4C)nn3)ccc1OC)CC2 | 6360 nM | 307 | 20.7 nM | –
C#CCOc1ccc(C#N)cc1C(=O)NCCCCN1CCc2cc(OC)c(OC)cc2C1 | 3680 nM | 301 | 12.2 nM | –
COc1cccc(-n2cc(C(=O)NCCN3CCc4cc(OC)c(OC)cc4C3)nn2)c1 | 76700 nM | 426 | 180 nM | –
COc1cc2c(cc1OC)CN(CCCCNC(=O)c1cc(I)ccc1OCCF)CC2 | – | – | – | Ki [10]: 1300 nM; logP [6]: 4.61; Ki [11]: 1.06 nM
COc1cc2c(cc1OC)CN(CCCCNC(=O)c1cc(-n3cc(COCCOCCF)nn3)ccc1OC)CC2 | 11500 nM | 174 | 66 nM | –
COc1cc2c(cc1OC)CN(CCCCNC(=O)c1ccc(-c3cn(CCOCCF)nn3)cc1)CC2 | 14700 nM | 107 | 137 nM | –
CN1CC[C@]2(c3cccc(O)c3)CC/C(=C/c3ccccc3)[C@@H]1C2 | – | – | – | Ratio Ki (Homo sapiens): 185; logP [6]: 3.22; Ki [7]: 3060 nM; Ki [8]: 16.5 nM
COc1cccc(Cn2cc(C(=O)NCCN3CCc4cc(OC)c(OC)cc4C3)nn2)c1 | 80100 nM | 373 | 214 nM | –
COc1ccc(-n2cc(C(=O)NCCN3CCc4cc(OC)c(OC)cc4C3)nn2)cc1 | > 100000 nM | > 243 | 410 nM | –
COc1cc2c(cc1OC)CN(CCCCNC(=O)c1cc(C)ccc1OCCF)CC2 | – | – | – | Ki [10]: 330 nM; logP [6]: 3.74; Ratio Ki (EMT6): 48; Ki [11]: 6.59 nM
Fc1ccc(-n2cc(CCCCN3CCC4(CC3)OCc3ccccc34)c3ccccc32)cc1 [SIRAMESINE] | – | – | – | EC50 [4]: 5300 nM; EC50 [5]: 14900 nM; logP [6]: 6.07; Ki [8]: 0.12 nM
COc1ccc(Cn2cc(C(=O)NCCCCN3CCc4cc(OC)c(OC)cc4C3)nn2)cc1 | 3350 nM | 669 | 5 nM | –
COc1cc2c(cc1OC)CN(CCCCNC(=O)c1cn(Cc3cccc(O)c3)nn1)CC2 | 8080 nM | 359 | 22.5 nM | –
